In paper PMC4391825 (Chembiochem : a European journal of chemical biology, 2014):

How the values were obtained:
Format in all cases: biochemical
SaPanK [1] = biological target: T1, SaPanK (Staphylococcus aureus, UniProt Q8NVG0); experiment: RP-HPLC of stepwise conversion to […]a; conditions: ATP, MgCl2; 100 mM Tris-HCl pH 7.60, 25 °C (large-scale mixture)
T1 sequence (Q8NVG0 1-267): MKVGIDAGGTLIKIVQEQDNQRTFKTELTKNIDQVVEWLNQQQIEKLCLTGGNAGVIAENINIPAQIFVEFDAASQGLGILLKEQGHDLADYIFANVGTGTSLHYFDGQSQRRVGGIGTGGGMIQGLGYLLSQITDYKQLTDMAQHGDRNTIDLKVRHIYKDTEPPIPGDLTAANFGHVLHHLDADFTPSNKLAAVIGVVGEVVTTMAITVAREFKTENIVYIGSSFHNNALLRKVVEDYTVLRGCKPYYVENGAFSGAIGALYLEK

SaPanK [2] = biological target: T1, SaPanK; experiment: RP-HPLC of stepwise conversion to […]b; conditions: ATP, MgCl2; 100 mM Tris-HCl pH 7.60, 25 °C (large-scale mixture)
PhaECAv = biological target: T2, PhaECAv (Allochromatium vinosum, UniProt P45370); experiment: continuous DTNB assay of CoA release, SigmaPlot fit
T2 sequence (P45370 1-355): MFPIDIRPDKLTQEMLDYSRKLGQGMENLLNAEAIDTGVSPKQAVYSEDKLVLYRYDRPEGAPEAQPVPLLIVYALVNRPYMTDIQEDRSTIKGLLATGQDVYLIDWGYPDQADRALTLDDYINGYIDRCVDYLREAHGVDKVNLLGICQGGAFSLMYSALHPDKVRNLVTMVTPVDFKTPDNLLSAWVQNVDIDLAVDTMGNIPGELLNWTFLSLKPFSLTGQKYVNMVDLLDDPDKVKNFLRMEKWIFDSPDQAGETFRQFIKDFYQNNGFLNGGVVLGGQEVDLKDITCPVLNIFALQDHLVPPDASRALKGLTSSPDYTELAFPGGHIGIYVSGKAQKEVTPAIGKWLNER
T2 sequence (P45372 1-357 partner): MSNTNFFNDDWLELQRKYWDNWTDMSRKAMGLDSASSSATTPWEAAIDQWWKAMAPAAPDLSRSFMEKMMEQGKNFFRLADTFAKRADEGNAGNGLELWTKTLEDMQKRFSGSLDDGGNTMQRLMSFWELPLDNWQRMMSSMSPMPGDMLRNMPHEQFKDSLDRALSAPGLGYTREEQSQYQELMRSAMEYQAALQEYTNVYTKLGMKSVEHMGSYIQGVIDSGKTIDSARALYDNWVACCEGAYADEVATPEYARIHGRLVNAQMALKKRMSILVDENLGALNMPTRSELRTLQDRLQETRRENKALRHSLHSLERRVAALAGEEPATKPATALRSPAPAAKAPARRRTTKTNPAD
Outline: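 Purified wild-type PhaECAv at 5.80 nM, assayed at 30 °C in 100 mM KPi (pH 7.80) with 0.30 mM DTNB, 2 mg/mL BSA, HBCoA 0.025 to 1.60 mM, and test compound at varied concentrations. CoA release followed as A412 (ε 13.7 mM−1cm−1). Rates were taken from the initial fast-phase slope, in duplicate, and fitted to Michaelis-Menten inhibition models; Lineweaver-Burk plots assigned the mode.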

SMILES	Ki (PhaECAv) [µM]	further results
CCCC(=O)O[C@H](C)CC(=O)O[C@H](C)CC(=O)CCCNC(=O)CCNC(=O)[C@H](O)C(C)(C)CO [17a, (R)-((R)-7-(3-((R)-2,4-dihydroxy-3,3-dimethylbutanamido)propanamido)-4-oxoheptan-2-yl) 3-(butyryloxy)butanoate]		RP-HPLC of stepwise conversion to 24a (SaPanK [1]): with sequential additions of SaPanK, EcCoaD, and EcCoaE, the resulting products were eluted faster
CCCC(=O)O[C@H](C)CC(=O)O[C@H](C)CC(=O)O[C@H](C)CC(=O)CCCNC(=O)CCNC(=O)[C@H](O)C(C)(C)CO [17b, (R)-((R)-7-(3-((R)-2,4-dihydroxy-3,3-dimethylbutanamido)propanamido)-4-oxoheptan-2-yl) 3-((R)-3-(butyryloxy)butanoyloxy)butanoate]		RP-HPLC of stepwise conversion to 24b (SaPanK [2]): with sequential additions of SaPanK, EcCoaD, and EcCoaE, the resulting products were eluted faster
CCCC(=O)O[C@H](C)CC(=O)O[C@H](C)CC(=O)CCCNC(=O)CCNC(=O)[C@H](O)C(C)(C)COP(=O)(O)OP(=O)(O)OC[C@H]1O[C@@H](n2cnc3c(N)ncnc32)[C@H](O)[C@@H]1OP(=O)(O)O [26a, sT-CH2-CoA]	600 ± 30	

Further lines, with some results ahead:

Ki (PhaECAv) [µM]	SMILES	further results
500 ± 30	CCCC(=O)O[C@H](C)CC(=O)O[C@H](C)CC(=O)O[C@H](C)CC(=O)CCCNC(=O)CCNC(=O)[C@H](O)C(C)(C)COP(=O)(O)OP(=O)(O)OC[C@H]1O[C@@H](n2cnc3c(N)ncnc32)[C@H](O)[C@@H]1OP(=O)(O)O [26b, sTet-CH2-CoA]	
3130 ± 470	CCCC(=O)O[C@H](C)CC(=O)O[C@H](C)CC=O [compound 29, sT-aldehyde]	
